# Source: PubChem BioAssay
# Hits are enriched below; roughly 4.2% of the tested compounds scored in any of these assays.
# TMEM16A inh = TMEM16A chloride channel inhibitors, primary screen, cell-based, HTS; Anoctamin-1 (Mus musculus), Q8BHY3; HEK293 TMEM16A/YFP iodide influx fluorescence, ionomycin; normalized B-score (activity score, 25-100; higher = stronger inhibition) at 10 µM; hit rate 1.2% among 310,000;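 active means ratio plate-corrected score three or more library SD toward inhibition, starting fluorescence score within five deviations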;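 further: score derived from kinetic fluorescence span divided by baseline fluorescence per well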
# Target sequence (Q8BHY3 whole entry, looked up): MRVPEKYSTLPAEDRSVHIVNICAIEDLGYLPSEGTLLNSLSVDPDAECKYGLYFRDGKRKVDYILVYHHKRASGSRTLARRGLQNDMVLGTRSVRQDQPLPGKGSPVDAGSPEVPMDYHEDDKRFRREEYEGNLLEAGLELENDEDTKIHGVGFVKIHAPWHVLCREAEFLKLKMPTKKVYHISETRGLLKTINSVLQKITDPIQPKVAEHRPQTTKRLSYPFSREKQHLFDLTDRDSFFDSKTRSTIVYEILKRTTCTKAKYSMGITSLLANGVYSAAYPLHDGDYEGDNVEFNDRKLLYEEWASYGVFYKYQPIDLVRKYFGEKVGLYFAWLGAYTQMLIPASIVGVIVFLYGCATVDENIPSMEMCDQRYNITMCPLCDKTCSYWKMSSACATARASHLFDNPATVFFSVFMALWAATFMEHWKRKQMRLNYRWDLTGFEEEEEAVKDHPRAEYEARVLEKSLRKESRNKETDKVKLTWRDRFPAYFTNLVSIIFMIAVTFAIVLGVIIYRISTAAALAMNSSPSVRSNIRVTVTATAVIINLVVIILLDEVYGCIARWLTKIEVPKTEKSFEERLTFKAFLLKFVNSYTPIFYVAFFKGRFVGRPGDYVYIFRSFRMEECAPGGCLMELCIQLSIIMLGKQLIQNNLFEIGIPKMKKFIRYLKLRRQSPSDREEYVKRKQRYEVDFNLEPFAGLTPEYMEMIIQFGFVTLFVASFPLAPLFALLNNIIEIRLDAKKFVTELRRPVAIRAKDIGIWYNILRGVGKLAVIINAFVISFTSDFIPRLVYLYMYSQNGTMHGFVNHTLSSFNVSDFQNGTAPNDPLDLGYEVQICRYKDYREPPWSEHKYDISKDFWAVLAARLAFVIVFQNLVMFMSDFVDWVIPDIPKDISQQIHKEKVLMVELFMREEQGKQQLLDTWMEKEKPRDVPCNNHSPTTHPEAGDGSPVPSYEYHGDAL
# Hep lipid drop = inhibitors of hepatocyte lipid droplet formation, primary screen, imaging, high-throughput imaging, BODIPY stain; AML12 mouse hepatocytes, oleate lipid droplets; inhibition, % at 6.5 µM; hit rate 0.4% among 240,000; AID 1656, 2009;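 active means lipid droplet intensity inhibited by at least 50%, with more than 500 cells counted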
#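 Material – AML12 mouse liver cells · Also added – oleate loading, 100 µM · Compound dosing – 6.5 µM single-point dosing · Times – overnight treatment with compound plus oleate · Measured by – fluorescence imaging, 20x objective, two fields per well · Read-out – percent inhibition of filter-corrected integrated lipid droplet intensity per well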
# UPR XBP1 act = activators of adaptive XBP1 UPR arm, primary screen, cell-based, CHO-XBP1 luciferase reporter, luminescence, uHTS; IRE1-XBP1 UPR activation; percent of tunicamycin response, DMSO as zero; activation, % at 20 µM; hit rate 0.33% among 330,000; AID 463104, 2010;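 active means versus positive control, 20 µM dose yields 30% or more activation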;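 further: 100% = tunicamycin at 10 µg/mL and 0% = DMSO only wells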
#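 Test system: CHO-XBP1 luciferase reporter cells | Buffer or medium: Serum-containing F12 medium, 10% FBS | Schedule: 6 h compound exposure at 37 °C, 5% CO2 | Detection: Steady-Glo luciferase glow luminescence, 10 min after reagent addition | Read-out basis: Activation, % of tunicamycin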
# CHOP UPR activ = activators of apoptotic CHOP UPR arm, primary screen, cell-based, CHO-CHOP luciferase reporter, luminescence, uHTS; UPR activation; percent of tunicamycin response over DMSO baseline; activation, % at 10 µM; hit rate 0.34% among 330,000; AID 449763, 2010;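 active means at 10 µM dose, activation of 40% or more, normalized to positive control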;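 further: 100% = tunicamycin at 10 µg/mL and 0% = DMSO alone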
#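 System: CHO-CHOP luciferase reporter cell line | Buffer or medium: F12 medium containing 10% fetal bovine serum | Doses: One dose, 10 µM in 0.5% DMSO | Times: 6 h compound exposure at 37 °C after overnight seeding | Signal: Luciferase luminescence | Read-out: % activation vs tunicamycin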
# TMEM16A act = TMEM16A chloride channel activators or potentiators, primary screen, cell-based, HTS; hit rate 0.3% among 340,000; AID 623877, 2012; B-score at 10 µM; Anoctamin-1 (Mus musculus), Q8BHY3; HEK293 TMEM16A/YFP-H148Q/I152L, iodide quench fluorescence; stronger effect = lower value;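 active means fluorescence-ratio B-score plate-corrected deviation score at least 3 library SD below zero, with starting fluorescence score within 5 deviations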;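 further: channel opened by trigger with iodide after compound preincubation; score built on the fluorescence ratio of max minus min over baseline; more negative score means more quench and so TMEM16A activation or potentiation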
# CHOP inhibitor = inhibitors of CHOP promoter induction, primary screen, cell-based, unfolded protein response, luciferase reporter. hit rate 3.8% among 220,000. AID 2732, 2010. CHO-K1 CHOP-promoter luciferase, tunicamycin-induced, 15-18 h. inhibition, % at 10 µM;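 active means compounds that reduced the stress-induced luciferase reporter signal by more than about 70% of percent inhibition, limit read from the data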;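 further: 0% = tunicamycin plus vehicle and 100% = wells without tunicamycin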
# An asterisk follows results filed as active; i = inactive; x = no result given.
SMILES,TMEM16A inh,Hep lipid drop,UPR XBP1 act,CHOP UPR activ,TMEM16A act,CHOP inhibitor
O=C(Nc1ccc(-c2csc(Nc3ccccc3)n2)cc1)c1cc([N+](=O)[O-])cc(C(F)(F)F)c1,i,-4,9,4,i,12
COc1ccc2nc(N3C(=O)CNC3=S)sc2c1,i,-14,-4,4,i,-51
C[C@H](NC(=O)c1[nH]cnc1C(=O)Nc1ccc(Cl)cc1)c1ccccc1,x,x,0,3,i,x
NC(=O)[C@H]1CC2(CC(c3cccc(NC(=O)COc4ccc(Cl)cc4)c3)=NO2)CN1C(=O)c1ccc(Cl)cc1 (stereo not given in full),i,-6,2,2,i,95*
CC1CCc2c(sc(NC(=S)NC(=O)c3ccccc3)c2C#N)C1 (stereo not given),i,-3,2,9,i,71*
C=CCn1c(SCC(=O)N2CCN(c3ccccc3)CC2)nc2c([nH]c3ccccc32)c1=O,i,22,73*,21,i,x
N#CC1=C(N)Oc2n[nH]c(-c3cccs3)c2C1c1ccsc1 (stereo not given),i,-26,4,1,i,30
O=C(C(Cl)Cl)N1CCN(Cc2ccccc2)CC1,i,10,-4,16,i,25
O=C1NN=C(c2ccc(Cl)cc2)CC1c1cccc(Br)c1 (stereo not given),i,-28,-1,1,i,78*
COC(=O)Oc1c(Br)c(=O)oc2ccccc12,i,x,0,0,i,85*
COc1ccc(-c2cccc(NC(=O)c3cccs3)c2)nn1,i,x,-3,2,i,x
CC1CCC(C(C)C)C(OC(=O)Cn2c(-c3ccc(F)cc3)[n+](C)c3ccccc32)C1 (stereo not given),100*,-30,4,1,i,11
CN(C)CCC(C(=O)c1ccccc1)c1cccnc1 (stereo not given),x,x,x,x,i,x
Cc1ccc(NC(=O)c2ccccc2)cc1,i,x,3,3,i,-48
CCc1ccc(-c2csc(-c3c[nH]c4ccccc34)n2)cc1,i,-3,2,9,i,86*
CCOc1ccc(CN(C)C(=O)CNC(=O)c2ccccc2)cc1,i,18,-6,0,i,x
CCOc1ccccc1NS(=O)(=O)c1cccc2nsnc12,i,2,0,-1,i,15
CC(NC(=O)Nc1nnc(C(F)(F)F)s1)(C(F)(F)F)C(F)(F)F,100*,x,0,8,i,89*
O=C(NC1CCCCCCC1)c1cc(COc2ccc3ncccc3c2)on1,x,-12,x,x,i,81*
CC1CCC2(CC1)NC(=O)N(CC(=O)NC1CCCCC1C)C2=O (stereo not given),x,x,-2,-1,i,x
CCOc1ccc(Br)cc1S(=O)(=O)Nc1cccc(S(=O)(=O)Nc2ccccc2C(=O)O)c1,x,x,0,1,i,x
CCOc1ccccc1OCCOc1ccccc1CC,i,x,-4,-2,i,76*
CC(C(=O)NC1CCCC1)N(C(=O)c1ccc(-c2ccccc2)[nH]1)c1ccccc1F (stereo not given),i,x,-2,-2,i,38
Cc1ccc([N+](=O)[O-])cc1-c1ccc(/C=N\n2nnnc2N)o1,i,6,0,0,i,90*
CCCc1nc2cc(Cl)c([N+](=O)[O-])cc2o1,100*,8,1,-1,i,36
SMILES,TMEM16A inh,Hep lipid drop,UPR XBP1 act,CHOP UPR activ,TMEM16A act,CHOP inhibitor
COC(=O)CCCC1=CC2=C(c3ccccc3)C(=O)C(C)(OC(=O)C3CCCC3)C(=O)C2=CN1C(CO)CO (stereo not given),i,14,0,-1,i,-3
Cc1cc(/C=C2\Cc3ccccc3C2=O)c(C)n1-c1ccccc1,i,12,-8,-6,i,89*
CSc1ccccc1NC(=O)CN(Cc1ccc(Cl)cc1)S(C)(=O)=O,i,14,-3,-3,i,77*
COc1ccc(CCNS(=O)(=O)c2ccc(-n3cnnn3)c(OC)c2)cc1OC,i,4,-5,1,-31*,x
CCC(=O)n1nc(-c2ccccc2)nc1NCc1ccccc1,i,-8,4,2,i,93*
Cc1c(Cl)c([N+](=O)[O-])nn1CCCC(=O)N(Cc1ccccc1)Cc1ccccc1,i,-18,-2,3,i,73*
CCC(=O)N1CCN(c2nc3ccccc3s2)CC1,i,16,1,5,i,6
CC1CCN(c2cc(N3CCOCC3)c(F)cc2[N+](=O)[O-])CC1,i,x,-2,5,i,82*
CN(C)CCCNC(=O)c1cc(C(=O)c2cccc(Cl)c2Cl)c[nH]1,i,15,-2,0,i,x
CCCCCCCCCCCC(=O)NC(C(=O)OCC)C(O)c1cccc([N+](=O)[O-])c1 (stereo not given),i,x,0,3,i,92*
Cc1[nH]n(-c2ccc(Cl)cc2)c(=O)c1/C=N/c1nnc(-c2ccccc2)s1,25*,-17,0,2,i,31
CCn1c(=O)cc(OCC(=O)NCCc2cccc(C)c2)c2ccccc21,i,-21,0,-1,i,9
CCOc1ccccc1/C=C(/NC(=O)c1ccccc1)C(=O)NCC(=O)O,i,52*,1,4,i,24
COc1ccc([N+](=O)[O-])cc1NCc1ccccc1,i,3,5,3,i,-13
Cc1csc2nc(CSc3nc4ccccc4o3)c(Br)n12,25*,2,7,6,i,58
Cc1ccc(C)c(NC(=O)COC(=O)CNC(=O)C2CCCCC2)c1,x,x,0,-2,i,x
Cc1ccc(C)c(S(=O)(=O)/N=C2\C=C(NS(=O)(=O)c3ccccc3)C(=O)c3ccccc32)c1,100*,1,-3,3,i,x
O=C1CC(c2ccccc2)=C(c2ccccc2)C1c1ccccc1 (stereo not given),x,x,x,x,i,x
Cc1ccc2nc(NC(=O)c3ccc(S(=O)(=O)N4CCCc5ccccc54)cc3)sc2c1,i,12,3,11,i,76*
O=C(NNC(=S)Nc1ccc(F)cc1)c1cccc([N+](=O)[O-])c1,i,-25,-3,0,i,3
